Activity calls are given as the source filed them. No cut-off for these calls is given here.
Experiments:
HBL-100 = assay: Antiproliferative activity against human HBL100 after 72 hrs by MTT assay; type: functional, cell-based; settings: HBL-100, 72 h
Ovis aries [1] = species on record: Ovis aries; assay: Inhibition of sheep tubulin assembly assessed as half inhibitory molar ratio of compound to tubulin by DAPI fluorometric assay; set-up: unit not given here
Procedure, shortened: (§1)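 Lamb brain tubulin (ammonium sulfate fractionation, ion-exchange chromatography; quantified at 275 nm) was polymerized at 37 °C, started by warming, with DAPI in 20 mM sodium phosphate, 1 mM EGTA, 10 mM MgCl2, 3.4 M glycerol, pH 6.5, with DMSO under 1%. DAPI fluorescence was followed over time, and % inhibition was plotted against the ligand:tubulin molar ratio. Run in triplicate.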

[2] = Lipophilicity, log D of the compound; type: physicochemical; settings: octanol/water
Ovis aries [3] = species on record: Ovis aries; assay: Inhibition of sheep tubulin polymerization at 1 to 30 uM by DAPI fluorometric assay; procedure, shortened: as §1

Row | SMILES | IC50 (HBL-100) | INH (Ovis aries [1]) | logD [2] | inhibition (Ovis aries [3])
1 | COc1ccc(CNc2nc(NCCO)nc(NCc3ccc(OC)cc3)n2)cc1 | 3140 nM | 0.34 | – | –
2 | COc1ccc(CNc2nc(NCCOC(=O)CCc3cn(CCC(=O)N[C@H]4CCc5cc(OC)c(OC)c(OC)c5-c5ccc(OC)c(=O)cc54)nn3)nc(NCc3ccc(OC)cc3)n2)cc1 | 2590 nM | 0.48 | 4.815 | –
3 | COc1ccc(CNc2nc(NCCOC(=O)CCCc3cn(CCCCCC(=O)N[C@H]4CCc5cc(OC)c(OC)c(OC)c5-c5ccc(OC)c(=O)cc54)nn3)nc(NCc3ccc(OC)cc3)n2)cc1 | 1860 nM | 0.48 | 6.367 | –
4 | COc1ccc(CNc2nc(NCCOC(=O)CCCc3cn(CCCCCCCCCC(=O)N[C@H]4CCc5cc(OC)c(OC)c(OC)c5-c5ccc(OC)c(=O)cc54)nn3)nc(NCc3ccc(OC)cc3)n2)cc1 | 1010 nM | 3.4 | 8.738 | –
5 | COc1ccc(CNc2nc(NCCOC(=O)CCCCc3cn(CCC(=O)N[C@H]4CCc5cc(OC)c(OC)c(OC)c5-c5ccc(OC)c(=O)cc54)nn3)nc(NCc3ccc(OC)cc3)n2)cc1 | 1620 nM | 0.41 | 5.591 | –
6 | COc1ccc(CNc2nc(NCc3ccc(OC)cc3)nc(NCc3cn(CCCCCCCCCC(=O)N[C@H]4CCc5cc(OC)c(OC)c(OC)c5-c5ccc(OC)c(=O)cc54)nn3)n2)cc1 | 699 nM | 0.99 | 8.465 | –
7 | COc1ccc(CNc2nc(NCCOC(=O)CCCCCCCCc3cn(CCC(=O)N[C@H]4CCc5cc(OC)c(OC)c(OC)c5-c5ccc(OC)c(=O)cc54)nn3)nc(NCc3ccc(OC)cc3)n2)cc1 | 687 nM | 0.71 | 7.612 | Active
8 | COc1ccc(CNc2nc(NCCOC(=O)CCCCCCCCCCCCCCCc3cn(CCCCCC(=O)N[C@H]4CCc5cc(OC)c(OC)c(OC)c5-c5ccc(OC)c(=O)cc54)nn3)nc(NCc3ccc(OC)cc3)n2)cc1 | 599 nM | 2.75 | 9.814 | –
9 | COc1ccc(CNc2nc(NCCOC(=O)COCCOCCOCCOCCOCCOCCOCCOCCOCCOCCOCC(=O)N[C@H]3CCc4cc(OC)c(OC)c(OC)c4-c4ccc(OC)c(=O)cc43)nc(NCc3ccc(OC)cc3)n2)cc1 | 2930 nM | 3.44 | 2.568 | –

— ChEMBL document CHEMBL2046388, “Synthesis and biological evaluation of novel anticancer bivalent colchicine-tubulizine hybrids” (Bioorg Med Chem, 2012)
